Data set [1] has as its target T1, Insulin-like growth factor 1 receptor (Homo sapiens, UniProt P08069). Briefly: Inhibition of human IGF1R autophosphorylation in transfected mouse NIH3T3 cells. It is filed as cell-based.
Data set [2] concerns Mus musculus. Briefly: Dose normalized AUC (0 to 6 hrs) in po dosed mouse. The format is ADME, organism-based. The conditions noted are these: in vivo. Also on record: time < 6 hr, route oral. The procedure, abridged:
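Oral dosing in mice; dose-normalized AUC in ng h/mL/(mg/kg) calculated over 0–6 h.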

For data set [3], the target named is T1, Insulin-like growth factor 1 receptor. Briefly: Inhibition of GST-tagged IGF1R (957-1367) expressed in baculovirus by time-resolved fluorescence assay.
The target of data set [4] is Mitogen-activated protein kinase 14 (Homo sapiens, UniProt Q16539). Briefly: Inhibition of p38alpha.
Data set [5] deals with Epidermal growth factor receptor (Homo sapiens, UniProt P00533). Kind of data set: Inhibition of EGFR.
Data set [6] deals with Tyrosine-protein kinase Lck (Homo sapiens, UniProt P06239). Briefly: Inhibition of LCK.
The target in data set [7] is Receptor tyrosine-protein kinase erbB-4 (Homo sapiens, UniProt Q15303). Kind of data set: Inhibition of ErbB4.
Data set [8] addresses Aurora kinase B (Homo sapiens, UniProt Q96GD4). Kind of data set: Inhibition of Aurora B.
For data set [9], the target named is Receptor tyrosine-protein kinase erbB-2 (Homo sapiens, UniProt P04626). Kind of data set: Inhibition of ErbB2.
The target in data set [10] is T2, Aurora kinase A (Homo sapiens, UniProt O14965).
T2 sequence (O14965 whole entry): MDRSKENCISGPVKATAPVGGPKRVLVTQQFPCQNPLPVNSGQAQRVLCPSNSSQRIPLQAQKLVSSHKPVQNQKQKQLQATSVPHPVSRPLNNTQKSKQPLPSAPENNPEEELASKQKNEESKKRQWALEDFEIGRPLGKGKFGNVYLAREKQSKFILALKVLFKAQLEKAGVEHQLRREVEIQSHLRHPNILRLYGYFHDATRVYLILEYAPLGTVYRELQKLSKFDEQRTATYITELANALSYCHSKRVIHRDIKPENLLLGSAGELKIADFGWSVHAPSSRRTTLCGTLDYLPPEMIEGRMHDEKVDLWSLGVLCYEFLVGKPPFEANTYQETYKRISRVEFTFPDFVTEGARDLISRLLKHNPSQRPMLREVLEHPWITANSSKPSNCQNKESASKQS
Kind of data set: Inhibition of Aurora A.

Data set [11] has as its target Insulin receptor (Homo sapiens, UniProt P06213). Kind of data set: Inhibition of GST-tagged insulin receptor expressed in baculovirus by time-resolved fluorescence assay. The procedure, abridged: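 GST-tagged IR intracellular domain (aa 979–1382), baculovirus-expressed, activated at 2.7 µM with 2 mM ATP in 50 mM Hepes pH 7.5, 10 mM MgCl2, BSA. Phosphopeptide by TRF with streptavidin-allophycocyanin and Eu-anti-phosphotyrosine. n ≥ 2.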

In data set [12] the target is Serine/threonine-protein kinase B-raf (Homo sapiens, UniProt P15056, V600E). Kind of data set: Inhibition of B-raf V600E mutant.

Structures are written as SMILES.

T1 sequence (P08069 31-736 limits assumed): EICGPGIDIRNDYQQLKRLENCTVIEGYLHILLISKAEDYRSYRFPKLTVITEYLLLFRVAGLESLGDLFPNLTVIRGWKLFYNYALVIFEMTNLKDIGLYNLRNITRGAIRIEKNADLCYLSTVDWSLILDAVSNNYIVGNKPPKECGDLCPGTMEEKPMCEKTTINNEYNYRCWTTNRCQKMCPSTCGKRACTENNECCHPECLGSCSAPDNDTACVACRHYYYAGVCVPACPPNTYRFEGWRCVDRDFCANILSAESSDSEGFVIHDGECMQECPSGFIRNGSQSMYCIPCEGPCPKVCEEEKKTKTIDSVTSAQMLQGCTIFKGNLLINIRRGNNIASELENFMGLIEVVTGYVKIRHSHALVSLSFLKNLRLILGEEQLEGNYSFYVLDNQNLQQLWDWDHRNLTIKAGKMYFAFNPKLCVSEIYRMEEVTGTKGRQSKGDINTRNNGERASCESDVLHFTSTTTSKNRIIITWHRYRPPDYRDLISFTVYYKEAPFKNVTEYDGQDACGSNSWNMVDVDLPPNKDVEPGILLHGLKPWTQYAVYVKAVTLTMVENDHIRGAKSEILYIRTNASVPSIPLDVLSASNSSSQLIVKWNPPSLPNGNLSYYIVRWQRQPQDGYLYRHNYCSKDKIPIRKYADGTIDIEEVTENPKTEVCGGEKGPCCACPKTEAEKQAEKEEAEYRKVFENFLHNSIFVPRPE
T1 sequence (P08069 741-1367 limits assumed): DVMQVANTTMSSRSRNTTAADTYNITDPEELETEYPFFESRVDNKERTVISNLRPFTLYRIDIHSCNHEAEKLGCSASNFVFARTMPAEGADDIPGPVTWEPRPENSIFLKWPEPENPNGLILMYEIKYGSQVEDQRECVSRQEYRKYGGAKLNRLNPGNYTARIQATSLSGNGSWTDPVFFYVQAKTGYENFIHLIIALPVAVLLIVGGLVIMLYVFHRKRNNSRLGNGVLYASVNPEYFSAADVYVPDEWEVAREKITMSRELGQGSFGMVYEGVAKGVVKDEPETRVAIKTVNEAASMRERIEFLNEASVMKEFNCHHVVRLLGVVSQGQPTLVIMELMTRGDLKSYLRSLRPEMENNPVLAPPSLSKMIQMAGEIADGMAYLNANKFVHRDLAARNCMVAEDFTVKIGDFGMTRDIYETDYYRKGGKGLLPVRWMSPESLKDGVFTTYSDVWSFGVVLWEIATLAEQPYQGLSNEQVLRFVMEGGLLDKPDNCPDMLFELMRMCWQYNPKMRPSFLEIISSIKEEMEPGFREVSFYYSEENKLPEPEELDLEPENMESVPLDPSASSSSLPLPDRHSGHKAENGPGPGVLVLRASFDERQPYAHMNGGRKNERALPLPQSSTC
Sequence of Insulin receptor (P06213 28-758 limits assumed): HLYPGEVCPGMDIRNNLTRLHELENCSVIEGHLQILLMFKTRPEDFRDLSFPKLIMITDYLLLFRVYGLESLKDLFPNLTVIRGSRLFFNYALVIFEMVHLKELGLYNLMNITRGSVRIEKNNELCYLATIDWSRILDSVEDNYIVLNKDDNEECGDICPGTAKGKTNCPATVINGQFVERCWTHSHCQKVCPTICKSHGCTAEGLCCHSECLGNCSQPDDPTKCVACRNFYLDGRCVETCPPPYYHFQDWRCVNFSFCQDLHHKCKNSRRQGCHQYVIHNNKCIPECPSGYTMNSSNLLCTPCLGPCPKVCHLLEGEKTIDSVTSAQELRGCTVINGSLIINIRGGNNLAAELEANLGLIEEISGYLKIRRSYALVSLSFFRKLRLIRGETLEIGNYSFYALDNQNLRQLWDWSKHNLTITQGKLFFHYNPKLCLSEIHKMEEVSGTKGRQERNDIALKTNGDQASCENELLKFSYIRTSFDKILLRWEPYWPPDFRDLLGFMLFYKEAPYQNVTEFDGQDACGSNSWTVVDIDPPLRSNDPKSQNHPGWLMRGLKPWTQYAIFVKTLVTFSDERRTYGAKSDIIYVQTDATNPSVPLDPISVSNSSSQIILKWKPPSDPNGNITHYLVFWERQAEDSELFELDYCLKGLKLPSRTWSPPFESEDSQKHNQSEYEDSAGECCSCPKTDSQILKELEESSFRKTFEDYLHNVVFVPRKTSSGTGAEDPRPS
Sequence of Insulin receptor (P06213 763-1382 limits assumed): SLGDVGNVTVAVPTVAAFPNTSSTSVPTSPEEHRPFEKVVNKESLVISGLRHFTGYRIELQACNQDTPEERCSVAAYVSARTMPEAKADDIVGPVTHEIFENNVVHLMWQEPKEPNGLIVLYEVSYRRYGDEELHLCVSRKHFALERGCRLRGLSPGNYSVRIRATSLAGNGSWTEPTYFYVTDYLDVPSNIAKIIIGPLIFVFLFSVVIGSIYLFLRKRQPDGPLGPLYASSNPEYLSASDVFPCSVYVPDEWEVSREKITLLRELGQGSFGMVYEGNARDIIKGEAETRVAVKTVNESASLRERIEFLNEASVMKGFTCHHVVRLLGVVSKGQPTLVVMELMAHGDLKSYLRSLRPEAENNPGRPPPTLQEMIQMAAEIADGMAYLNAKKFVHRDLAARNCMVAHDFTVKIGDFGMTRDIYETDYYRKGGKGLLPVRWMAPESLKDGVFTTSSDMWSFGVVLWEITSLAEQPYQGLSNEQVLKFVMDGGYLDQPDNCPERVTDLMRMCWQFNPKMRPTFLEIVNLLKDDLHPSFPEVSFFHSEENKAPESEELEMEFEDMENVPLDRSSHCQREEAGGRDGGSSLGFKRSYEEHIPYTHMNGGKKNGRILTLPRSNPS
Sequence of Receptor tyrosine-protein kinase erbB-4 (Q15303 whole entry): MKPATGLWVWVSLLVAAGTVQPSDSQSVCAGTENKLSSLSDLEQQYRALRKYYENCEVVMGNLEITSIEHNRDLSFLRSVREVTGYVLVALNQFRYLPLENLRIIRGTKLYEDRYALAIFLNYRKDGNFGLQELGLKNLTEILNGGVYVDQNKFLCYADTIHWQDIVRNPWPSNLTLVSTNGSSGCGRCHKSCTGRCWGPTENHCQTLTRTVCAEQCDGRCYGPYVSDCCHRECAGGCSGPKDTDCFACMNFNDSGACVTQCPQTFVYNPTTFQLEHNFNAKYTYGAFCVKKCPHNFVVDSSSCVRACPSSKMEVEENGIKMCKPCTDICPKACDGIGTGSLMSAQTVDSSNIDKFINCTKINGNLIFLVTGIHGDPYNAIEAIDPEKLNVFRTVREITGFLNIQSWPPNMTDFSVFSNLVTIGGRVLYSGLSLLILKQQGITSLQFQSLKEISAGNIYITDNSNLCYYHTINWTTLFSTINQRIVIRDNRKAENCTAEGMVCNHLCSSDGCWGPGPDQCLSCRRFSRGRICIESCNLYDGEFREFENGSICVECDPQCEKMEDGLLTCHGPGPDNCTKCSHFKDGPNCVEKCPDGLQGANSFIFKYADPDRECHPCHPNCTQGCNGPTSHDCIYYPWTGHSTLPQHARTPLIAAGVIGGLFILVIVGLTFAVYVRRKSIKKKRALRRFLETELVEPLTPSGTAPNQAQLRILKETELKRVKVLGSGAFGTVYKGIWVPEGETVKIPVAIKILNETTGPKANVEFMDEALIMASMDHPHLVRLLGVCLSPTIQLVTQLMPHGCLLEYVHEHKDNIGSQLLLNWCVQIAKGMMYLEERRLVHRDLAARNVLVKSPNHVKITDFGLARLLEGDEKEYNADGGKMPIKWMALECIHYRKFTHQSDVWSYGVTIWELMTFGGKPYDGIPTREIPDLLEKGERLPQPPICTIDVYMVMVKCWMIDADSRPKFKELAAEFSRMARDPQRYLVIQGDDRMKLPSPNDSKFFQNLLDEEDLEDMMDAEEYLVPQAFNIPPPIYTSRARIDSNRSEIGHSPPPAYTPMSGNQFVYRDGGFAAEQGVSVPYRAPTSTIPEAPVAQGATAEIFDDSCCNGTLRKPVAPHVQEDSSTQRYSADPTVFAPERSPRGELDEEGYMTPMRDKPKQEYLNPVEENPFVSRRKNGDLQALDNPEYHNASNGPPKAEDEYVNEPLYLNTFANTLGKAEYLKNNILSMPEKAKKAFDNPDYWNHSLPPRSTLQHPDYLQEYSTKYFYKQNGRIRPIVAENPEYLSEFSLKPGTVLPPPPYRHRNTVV
Sequence of Tyrosine-protein kinase Lck (P06239 whole entry): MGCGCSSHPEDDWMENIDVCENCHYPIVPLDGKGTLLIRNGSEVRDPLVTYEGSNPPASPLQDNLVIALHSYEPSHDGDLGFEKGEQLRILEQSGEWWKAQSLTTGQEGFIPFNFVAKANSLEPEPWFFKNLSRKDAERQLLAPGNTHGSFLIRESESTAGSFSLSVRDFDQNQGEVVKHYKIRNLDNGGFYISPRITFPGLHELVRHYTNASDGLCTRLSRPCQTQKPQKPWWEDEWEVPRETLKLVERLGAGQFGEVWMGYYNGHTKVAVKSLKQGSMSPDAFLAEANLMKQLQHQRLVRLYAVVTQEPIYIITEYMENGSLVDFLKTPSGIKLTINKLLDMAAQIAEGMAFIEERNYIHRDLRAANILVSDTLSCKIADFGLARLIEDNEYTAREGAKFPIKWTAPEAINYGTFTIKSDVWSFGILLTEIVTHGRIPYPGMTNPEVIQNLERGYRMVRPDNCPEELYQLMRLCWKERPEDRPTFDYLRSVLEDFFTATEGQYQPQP
Sequence of Mitogen-activated protein kinase 14 (Q16539 whole entry): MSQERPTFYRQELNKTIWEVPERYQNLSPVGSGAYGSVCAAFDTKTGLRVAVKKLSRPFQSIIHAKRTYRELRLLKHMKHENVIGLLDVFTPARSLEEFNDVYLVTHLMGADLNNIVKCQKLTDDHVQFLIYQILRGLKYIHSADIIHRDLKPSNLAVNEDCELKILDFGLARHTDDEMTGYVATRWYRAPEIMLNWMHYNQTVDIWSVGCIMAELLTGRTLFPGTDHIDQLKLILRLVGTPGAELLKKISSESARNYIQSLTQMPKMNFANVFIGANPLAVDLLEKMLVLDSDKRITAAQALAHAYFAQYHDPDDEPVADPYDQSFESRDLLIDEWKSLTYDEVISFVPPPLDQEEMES

The term IC50 denotes the point on the concentration scale where inhibition reaches its midpoint. One may read the AUC as concentration integrated over time. As to `COc1cc(N2CCC(N3CCN(C(C)=O)CC3)CC2)ccc1Nc1nccc(-c2c(-c3cccc(C(=O)Nc4c(F)cccc4F)c3)nc3ccccn23)n1`, the IC50 in [1] came to 65 nM; in data set [3] it was 3 nM. The compound further displayed an AUC in [2] of 216 ng·h/mL.

For the compound `CN(C)CCOc1cccc(Nc2nccc(-c3c(-c4cccc(C(=O)Nc5c(F)cccc5F)c4)nc4ccccn34)n2)c1`, the IC50 was determined as 177 nM in data set [1] and 1 nM in data set [3].

In the case of `CCc1cc(Nc2nccc(-c3c(-c4cccc(C(=O)Nc5c(F)cccc5F)c4)nc4ccccn34)n2)c(OC)cc1N1CCC(N2CCN(S(C)(=O)=O)CC2)CC1`, the half-maximal inhibitory concentration (IC50) in [4] amounted to 1800 nM; in [5], 22 nM; in data set [6] it was 710 nM; in data set [7], 140 nM; in data set [8], 1300 nM; in [9] it was 54 nM. Moreover, the IC50 in data set [10] was > 9500 nM; in data set [3], 7 nM; in [11], 7 nM; in [12] it was 320 nM.

For `COc1cc(N2CCC(N3CCN(C)CC3)CC2)ccc1Nc1nccc(-c2c(-c3cccc(C(=O)Nc4c(F)cccc4F)c3)nc3ccccn23)n1`, the IC50 is 28 nM in data set [1] and 2 nM in data set [3]. In data set [2], this compound returned an AUC of 203 ng·h/mL.

`O=C(Nc1c(F)cccc1F)c1cccc(-c2nc3ccccn3c2-c2ccnc(Nc3ccc(N4CCC(N5CCCCC5)CC4)cc3)n2)c1`: the IC50 in [1] worked out at 87 nM; in data set [3], 2 nM.

As for `COc1cc(N2CCC(N3C[C@@H](C)O[C@@H](C)C3)CC2)ccc1Nc1nccc(-c2c(-c3cccc(C(=O)Nc4c(F)cccc4F)c3)nc3ccccn23)n1`, the IC50 was found to be 68 nM in data set [1] and 4 nM in data set [3]. Further, the exposure (AUC) in [2] turned out to be 549 ng·h/mL.

Values taken from ChEMBL document CHEMBL1143280, “Discovery and optimization of imidazo[1,2-a]pyridine inhibitors of insulin-like growth factor-1 receptor (IGF-1R)” (Bioorg Med Chem Lett, 2009).
